Data reported in ChEMBL document CHEMBL1944524, “Synthesis and structure-activity relationship of 5-pyridazin-3-one phenoxypiperidines as potent, selective histamine H(3) receptor inverse agonists” (Bioorg Med Chem Lett, 2012).
Calls of active or inactive are those of the source. The rule behind the calls is not given here.

How the values were obtained:
[1] = Tmax in rat at 10 mg/kg, po; format: ADME, organism-based; set-up: dose 10 mg/kg, route oral; details: in vivo
In short: (§1)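 Rat PK study, dosed 1 mg/kg iv plus 10 or 5 mg/kg po. iv vehicle 3% DMSO, 30% solutol, 67% phosphate buffered saline; oral vehicle 50% Tween 80, 40% propylene carbonate, 10% propylene glycol.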

[2] = molecular target: T1, Histamine H3 receptor (Homo sapiens, UniProt Q9Y5N1); assay: Inverse agonist activity at human histamine H3 histamine receptor by [35S]GTPgammaS binding assay; format: functional
In short: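 Functional assay measuring [35S]GTPγS binding at the human H3 receptor. Inverse agonist potency is reported as an EC50.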

[3] = system: Salmonella typhimurium; assay: Genotoxicity against Salmonella Typhimurium TA98 by Ames test in the presence of rat liver S9 fraction; format: toxicity, organism-based; details: salmonella enterica subsp. enterica serovar typhimurium
[4] = system: Rattus norvegicus; assay: Wake promoting activity in Sprague-Dawley rat EEG/EMG sleep-wake model assessed as increase in wake time at 10 mg/kg, ip after 4 hrs; format: functional; details: route intraperitoneal
In short: (§2)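 Male Sprague Dawley rats surgically implanted for chronic EEG/EMG recording; ip dosing during normal quiet period; cumulative wake time over 4 h post dose vs vehicle; n = 6-7/group, mean + SEM, Dunnett's test vs vehicle.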

[5] = system: Rattus norvegicus; assay: Wake promoting activity in Sprague-Dawley rat EEG/EMG sleep-wake model assessed as increase in wake time at 30 mg/kg, ip after 4 hrs relative to control; format: functional; details: route intraperitoneal
In short: (§3)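 Male Sprague Dawley rats surgically implanted for chronic EEG and EMG recording; test agent given ip, vehicle group as control; n = 6-7/group. […] Mean + SEM; Dunnett's test versus vehicle.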

[6] = molecular target: Histamine H3 receptor (Rattus norvegicus, UniProt Q9QYN8); assay: Displacement of [3H]N-alpha-methylhistamine from rat histamine H3 receptor expressed in CHO cells; format: cell-based
[7] = system: Rattus norvegicus; assay: Inhibition of RAMH-induced water drinking in ip dosed rat dipsogenia model; format: functional
In short: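 Rat dipsogenia model: water drinking induced by H3 agonist R-alpha-methylhistamine; test article given ip beforehand; inhibition of drinking measured and ED50 (mg/kg) derived.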

[8] = Volume of distribution in rat at 1 mg/kg, iv; format: ADME, organism-based; set-up: dose 1 mg/kg, route intravenous; details: in vivo; in short: as §1
[9] = system: Salmonella typhimurium; assay: Genotoxicity against Salmonella Typhimurium TA102 by Ames test in the absence of rat liver S9 fraction; format: toxicity, organism-based; details: salmonella enterica subsp. enterica serovar typhimurium
[10] = Apparent permeability of the compound across human Caco2 cells; format: ADME, cell-based; details: Caco-2
In short: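 Caco-2 monolayer permeability; apparent permeability (Papp, cm/s) reported.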

[11] = Clearance in rat at 1 mg/kg, iv; format: ADME, organism-based; set-up: dose 1 mg/kg, route intravenous; details: in vivo; in short: as §1
[12] = system: Salmonella typhimurium; assay: Genotoxicity against Salmonella Typhimurium TA100 by Ames test in the absence of rat liver S9 fraction; format: toxicity, organism-based; details: salmonella enterica subsp. enterica serovar typhimurium
[13] = molecular target: Voltage-gated inwardly rectifying potassium channel KCNH2 (Homo sapiens, UniProt Q12809); assay: Inhibition of human ERG by patch clamp assay
[14] = Plasma protein binding in dog; format: ADME, cell-free, Canis lupus familiaris; details: read-out: PPB (converted)
In short: (§4)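 In vitro binding to plasma proteins of rat, dog and human; percent bound.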

[15] = system: Salmonella typhimurium; assay: Genotoxicity against Salmonella Typhimurium TA1535 by Ames test in the presence of rat liver S9 fraction; format: toxicity, organism-based; details: salmonella enterica subsp. enterica serovar typhimurium
[16] = system: Salmonella typhimurium; assay: Genotoxicity against Salmonella Typhimurium TA1535 by Ames test in the absence of rat liver S9 fraction; format: toxicity, organism-based; details: salmonella enterica subsp. enterica serovar typhimurium
[17] = system: Rattus norvegicus; assay: Wake promoting activity in Sprague-Dawley rat EEG/EMG sleep-wake model assessed as maximum cumulative wake time at 30 mg/kg, ip up to 17 hrs; format: functional, organism-based; set-up: dose 30 mg/kg
[18] = molecular target: Histamine H4 receptor (Homo sapiens) (UniProt Q9H3N8); assay: Inhibition of human histamine H4 receptor at 10 uM
In short: (§5)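 Selectivity screen against human H1, H2 and H4 receptors; percent inhibition at 10 µM.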

[19] = AUC in rat at 10 mg/kg, po; format: ADME, organism-based; set-up: dose 10 mg/kg, route oral; details: plasma; in short: as §1
[20] = system: Salmonella typhimurium; assay: Genotoxicity against Salmonella Typhimurium TA98 by Ames test in the absence of rat liver S9 fraction; format: toxicity, organism-based; details: salmonella enterica subsp. enterica serovar typhimurium
[21] = system: Salmonella typhimurium; assay: Genotoxicity against Salmonella Typhimurium TA1537 by Ames test in the presence of rat liver S9 fraction; format: toxicity, organism-based; details: salmonella enterica subsp. enterica serovar typhimurium
[22] = molecular target: Histamine H2 receptor (Homo sapiens) (UniProt P25021); assay: Inhibition of human histamine H2 receptor at 10 uM; in short: as §5
[23] = Plasma protein binding in human; format: ADME, cell-free; details: read-out: PPB (converted); in short: as §4
[24] = molecular target: T1, Histamine H3 receptor; assay: Displacement of [3H]N-alpha-methylhistamine from human histamine H3 receptor expressed in CHO cells; format: cell-based
[25] = Genotoxicity against mouse lymphocytes by micronuclei test in the absence of rat liver S9 fraction; format: toxicity, cell-based; details: lymphocyte
[26] = Inhibition of alpha-adrenergic receptor at 10 uM
In short: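 Broad panel of 101 GPCRs, ion channels and enzymes; percent inhibition at 10 µM.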

[27] = Inhibition of cytochrome P450; format: ADME
In short: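 CYP inhibition assessed against 5 CYP isoforms; IC50 determined.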

[28] = system: Salmonella typhimurium; assay: Genotoxicity against Salmonella Typhimurium TA100 by Ames test in the presence of rat liver S9 fraction; format: toxicity, organism-based; details: salmonella enterica subsp. enterica serovar typhimurium
[29] = Half life in rat at 1 mg/kg, iv; format: ADME, organism-based; set-up: dose 1 mg/kg, route intravenous; details: in vivo; in short: as §1
[30] = system: Salmonella typhimurium; assay: Genotoxicity against Salmonella Typhimurium TA1537 by Ames test in the absence of rat liver S9 fraction; format: toxicity, organism-based; details: salmonella enterica subsp. enterica serovar typhimurium
[31] = system: Rattus norvegicus; assay: Wake promoting activity in Sprague-Dawley rat EEG/EMG sleep-wake model assessed as increase in wake time at 30 mg/kg, ip after 4 hrs; format: functional; details: route intraperitoneal; in short: as §2
[32] = Aqueous solubility of the compound at pH 7.4; format: physicochemical; details: buffer
In short: (§6)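 Water solubility measured at pH 2 and at pH 7.4, in […].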

[33] = system: Rattus norvegicus; assay: Wake promoting activity in Sprague-Dawley rat EEG/EMG sleep-wake model assessed as slow-wave sleep onset time at 1 mg/kg, ip after 4 hrs (reference value: 34.9 +/- 5.1 mins); format: functional; details: route intraperitoneal; in short: as §3
[34] = Cmax in rat at 10 mg/kg, po; format: ADME, organism-based; set-up: dose 10 mg/kg, route oral; details: in vivo; in short: as §1
[35] = Half life in dog liver microsomes; format: ADME, Canis lupus familiaris, Microsome
In short: (§7)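 Stability in liver microsomes from rat, dog or human; half-life (min) determined.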

[36] = system: Salmonella typhimurium; assay: Genotoxicity against Salmonella Typhimurium TA102 by Ames test in the presence of rat liver S9 fraction; format: toxicity, organism-based; details: salmonella enterica subsp. enterica serovar typhimurium
[37] = Half life in rat liver microsomes; format: ADME, Microsome; in short: as §7
[38] = Oral bioavailability in rat at 10 mg/kg; format: ADME, organism-based; details: in vivo; in short: as §1
[39] = system: Rattus norvegicus; assay: Toxicity in Sprague-Dawley rat assessed as hypersomnolence at 1 to 30 mg/kg, ip after 4 hrs; format: organism-based; set-up: dose 1-30 mg/kg, route intraperitoneal; details: in vivo
[40] = system: Rattus norvegicus; assay: Wake promoting activity in Sprague-Dawley rat EEG/EMG sleep-wake model assessed as maximum cumulative wake time at 30 mg/kg, ip at 6 hrs; format: functional; details: route intraperitoneal
[41] = Half life in human liver microsomes; format: ADME, Microsome; in short: as §7
[42] = Ratio of drug level in brain to plasma in rat at 10 mg/kg, ip after 6 hrs; format: ADME, organism-based; set-up: dose 10 mg/kg, route intraperitoneal; details: read-out: BPR
In short: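 Brain and plasma levels measured in rat 6 h after a 10 mg/kg ip dose; value is brain/plasma ratio.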

[43] = molecular target: Histamine H1 receptor (Homo sapiens) (UniProt P35367); assay: Inhibition of human histamine H1 receptor at 10 uM; in short: as §5
[44] = Plasma protein binding in rat; format: ADME, cell-free; details: read-out: PPB (converted); in short: as §4
[45] = Genotoxicity against mouse lymphocytes by micronuclei test in the presence of rat liver S9 fraction; format: toxicity, Lymphocyte
[46] = Aqueous solubility of the compound at pH 2; format: physicochemical; details: buffer; in short: as §6
[47] = system: Rattus norvegicus; assay: Wake promoting activity in Sprague-Dawley rat EEG/EMG sleep-wake model assessed as slow-wave sleep onset time at 3 mg/kg, ip after 4 hrs (reference value: 34.9 +/- 5.1 mins); format: functional; details: route intraperitoneal; in short: as §3

T1 sequence (Q9Y5N1 whole entry): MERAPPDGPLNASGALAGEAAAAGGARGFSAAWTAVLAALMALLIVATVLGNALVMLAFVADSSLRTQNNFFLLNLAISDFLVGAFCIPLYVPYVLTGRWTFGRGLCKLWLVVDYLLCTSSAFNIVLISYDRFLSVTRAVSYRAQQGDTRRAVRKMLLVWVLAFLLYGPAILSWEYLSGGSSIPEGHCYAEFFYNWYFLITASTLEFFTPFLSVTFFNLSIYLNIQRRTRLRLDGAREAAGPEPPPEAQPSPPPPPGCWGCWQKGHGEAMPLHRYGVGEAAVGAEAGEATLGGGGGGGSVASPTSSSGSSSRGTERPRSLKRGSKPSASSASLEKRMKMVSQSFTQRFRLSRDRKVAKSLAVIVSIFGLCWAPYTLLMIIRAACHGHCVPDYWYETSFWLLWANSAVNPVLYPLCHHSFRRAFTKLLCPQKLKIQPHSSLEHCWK
Histamine H3 receptor (Rattus norvegicus, UniProt Q9QYN8), sequence (Q9QYN8 whole entry): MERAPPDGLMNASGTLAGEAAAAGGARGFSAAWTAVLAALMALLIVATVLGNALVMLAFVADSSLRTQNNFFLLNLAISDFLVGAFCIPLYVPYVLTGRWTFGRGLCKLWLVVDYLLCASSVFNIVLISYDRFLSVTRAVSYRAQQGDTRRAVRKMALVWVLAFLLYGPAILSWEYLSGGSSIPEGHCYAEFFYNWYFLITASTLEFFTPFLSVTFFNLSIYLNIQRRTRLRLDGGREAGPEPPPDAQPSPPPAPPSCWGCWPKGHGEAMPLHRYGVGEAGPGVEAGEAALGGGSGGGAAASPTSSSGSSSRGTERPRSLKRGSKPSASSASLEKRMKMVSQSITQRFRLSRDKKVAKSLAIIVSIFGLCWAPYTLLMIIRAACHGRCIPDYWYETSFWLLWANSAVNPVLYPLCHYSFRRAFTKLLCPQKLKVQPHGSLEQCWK
Histamine H1 receptor (Homo sapiens), sequence (P35367 whole entry): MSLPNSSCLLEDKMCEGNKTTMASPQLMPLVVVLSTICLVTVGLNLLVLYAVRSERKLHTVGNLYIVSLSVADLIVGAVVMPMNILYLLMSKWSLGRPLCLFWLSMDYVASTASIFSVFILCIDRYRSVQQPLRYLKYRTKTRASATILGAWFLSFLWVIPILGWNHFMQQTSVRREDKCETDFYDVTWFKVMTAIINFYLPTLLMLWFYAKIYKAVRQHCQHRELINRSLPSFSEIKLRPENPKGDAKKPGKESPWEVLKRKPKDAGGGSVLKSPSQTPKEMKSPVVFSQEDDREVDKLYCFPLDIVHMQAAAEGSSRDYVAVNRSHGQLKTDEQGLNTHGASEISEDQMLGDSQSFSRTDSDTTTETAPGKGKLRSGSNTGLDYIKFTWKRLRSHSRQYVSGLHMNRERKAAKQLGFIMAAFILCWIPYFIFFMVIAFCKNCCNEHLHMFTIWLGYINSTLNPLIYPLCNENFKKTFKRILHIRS
Histamine H4 receptor (Homo sapiens), sequence (Q9H3N8 whole entry): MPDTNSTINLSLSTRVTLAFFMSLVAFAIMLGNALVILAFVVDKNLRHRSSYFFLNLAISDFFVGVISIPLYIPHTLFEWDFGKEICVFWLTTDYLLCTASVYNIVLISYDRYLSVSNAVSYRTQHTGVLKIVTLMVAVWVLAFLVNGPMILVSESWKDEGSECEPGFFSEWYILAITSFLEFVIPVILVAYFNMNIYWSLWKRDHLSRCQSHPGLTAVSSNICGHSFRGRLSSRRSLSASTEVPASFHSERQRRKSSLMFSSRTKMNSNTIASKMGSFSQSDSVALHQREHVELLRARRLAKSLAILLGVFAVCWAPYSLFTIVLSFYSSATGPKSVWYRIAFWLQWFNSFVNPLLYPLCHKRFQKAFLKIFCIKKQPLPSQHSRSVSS
Voltage-gated inwardly rectifying potassium channel KCNH2, sequence (Q12809 whole entry): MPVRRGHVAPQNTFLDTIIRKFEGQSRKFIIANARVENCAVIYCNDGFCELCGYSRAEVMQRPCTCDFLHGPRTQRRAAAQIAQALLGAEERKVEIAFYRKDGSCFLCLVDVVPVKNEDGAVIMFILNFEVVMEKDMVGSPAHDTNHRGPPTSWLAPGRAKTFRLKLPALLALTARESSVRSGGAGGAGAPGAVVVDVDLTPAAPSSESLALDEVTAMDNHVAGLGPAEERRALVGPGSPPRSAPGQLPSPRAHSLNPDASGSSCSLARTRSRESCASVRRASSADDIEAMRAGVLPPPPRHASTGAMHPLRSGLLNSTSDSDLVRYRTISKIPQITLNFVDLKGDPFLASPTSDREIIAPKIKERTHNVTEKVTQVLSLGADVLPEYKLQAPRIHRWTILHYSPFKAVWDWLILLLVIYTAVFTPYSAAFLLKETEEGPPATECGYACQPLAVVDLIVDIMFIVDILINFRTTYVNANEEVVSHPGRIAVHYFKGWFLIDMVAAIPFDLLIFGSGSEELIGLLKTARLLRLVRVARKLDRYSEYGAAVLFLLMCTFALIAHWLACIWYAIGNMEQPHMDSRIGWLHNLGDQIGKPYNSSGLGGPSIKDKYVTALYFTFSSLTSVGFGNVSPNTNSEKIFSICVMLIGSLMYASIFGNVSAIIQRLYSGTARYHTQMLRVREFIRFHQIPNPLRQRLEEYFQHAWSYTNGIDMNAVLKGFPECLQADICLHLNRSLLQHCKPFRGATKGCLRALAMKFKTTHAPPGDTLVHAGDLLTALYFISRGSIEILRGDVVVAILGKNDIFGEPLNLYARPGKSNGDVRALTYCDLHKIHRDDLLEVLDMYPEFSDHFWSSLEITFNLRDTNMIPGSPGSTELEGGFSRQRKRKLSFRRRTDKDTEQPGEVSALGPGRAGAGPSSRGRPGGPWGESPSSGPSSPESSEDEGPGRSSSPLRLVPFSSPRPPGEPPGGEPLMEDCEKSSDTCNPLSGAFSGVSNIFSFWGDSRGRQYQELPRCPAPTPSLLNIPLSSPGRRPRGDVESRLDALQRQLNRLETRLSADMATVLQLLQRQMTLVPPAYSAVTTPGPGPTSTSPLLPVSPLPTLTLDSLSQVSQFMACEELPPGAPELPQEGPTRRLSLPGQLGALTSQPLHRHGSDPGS
Histamine H2 receptor (Homo sapiens), sequence (P25021 whole entry): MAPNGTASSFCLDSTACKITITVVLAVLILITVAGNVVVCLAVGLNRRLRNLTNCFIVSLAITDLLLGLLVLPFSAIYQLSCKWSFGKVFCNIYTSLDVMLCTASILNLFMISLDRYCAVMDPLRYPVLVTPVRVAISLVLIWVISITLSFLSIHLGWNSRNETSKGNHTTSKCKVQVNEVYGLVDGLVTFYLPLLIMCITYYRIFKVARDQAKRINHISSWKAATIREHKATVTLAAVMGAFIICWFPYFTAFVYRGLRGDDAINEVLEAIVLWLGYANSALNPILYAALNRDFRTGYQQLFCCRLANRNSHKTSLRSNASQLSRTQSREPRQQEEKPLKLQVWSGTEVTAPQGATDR

## Cc1n[nH]c(=O)cc1-c1ccc(OC2CCN(C3CCC3)CC2)cc1
[1]
  Tmax: 1 h
[2]
  EC50: 1.1 nM
[3]
  Activity: Non-toxic
[4]
  Time: 167 min
[5]
  Activity: 178%
[6]
  Ki: 6 nM
[7]
  ED50: 0.02 mg/kg
[8]
  Vd: 3.4 L/kg
[9]
  Activity: Non-toxic
[10]
  Papp: 14.9 ×10⁻⁶ cm/s
[11]
  clearance: 25 mL/min/kg
[12]
  Activity: Non-toxic
[13]
  IC50: 7000 nM
[14]
  fraction unbound: 0.57
[15]
  Activity: Non-toxic
[16]
  Activity: Non-toxic
[17]
  Activity: Active
[18]
  inhibition: < 20%
[19]
  AUC: 4870 ng·h/mL
[20]
  Activity: Non-toxic
[21]
  Activity: Non-toxic
[22]
  inhibition: < 20%
[23]
  fraction unbound: 0.42
[24]
  Ki: 5 nM
[25]
  Activity: Non-toxic
[26]
  inhibition: > 50%
[27]
  IC50: > 30000 nM
[28]
  Activity: Non-toxic
[29]
  half-life: 1.5 h
[30]
  Activity: Non-toxic
[31]
  Time: 226 min
[32]
  solubility: > 140 µg/mL
[33]
  Time: 35.3 min
[34]
  Cmax: 673 ng/mL
[35]
  half-life: > 0.667 h
[36]
  Activity: Non-toxic
[37]
  half-life: > 0.667 h
[38]
  bioavailability: 68%
[39]
  Activity: Non-toxic
[40]
  Time: 163 min
[41]
  half-life: > 0.667 h
[42]
  Kp at 6 h: 2.3
[43]
  inhibition: < 20%
[44]
  fraction unbound: 0.46
[45]
  Activity: Non-toxic
[46]
  solubility: > 140 µg/mL
[47]
  Time: 45 min
